Published values gathered from unrelated publications.
Compare with care: the assays were run in different laboratories.
Read-out: cell growth or viability

| SMILES | cell line | test | conditions | quantity | result |
| --- | --- | --- | --- | --- | --- |
| C=C(C)[C@@H]1CC[C@@H](C)C[C@H]1OCc1ccc(OC)cc1 | MCF7 | MTT | 30 µM, 72 h | inhibition | 37.7% |
| COc1cc2c3c(n(CCCn4ccnc4)c(=O)c2cc1OC)-c1nc2c(cc1C3=O)OCO2 | THP-1 | MTS | 72 h | IC50 | 1.02 µM |
| O=C(Nc1ccc(Oc2nnc(-c3ccc(Cl)cc3)c3ccccc23)cc1)c1cccc([N+](=O)[O-])c1 | MCF7 | MTT | 0.312 µM | cell death | 83% |
| C[C@@H]1CC[C@@H]([C@](C)(O)CNCc2cccc(F)c2)[C@H](OCc2ccccc2)C1 | MCF7 | MTT | 10 µM, 72 h | inhibition | 72.7% |
| CCOC(=O)c1nn(-c2cccc(Cl)c2)/c(=N/N=C(\C)c2ccc(NC(=O)c3ccccc3)cc2)s1 | MCF7 | MTT | 5 µM | viability | 2.46% |
| C[C@@H]1CC[C@@H]([C@@](C)(O)Cn2cnc3ccccc32)[C@H](OCc2ccccc2)C1 | MCF7 | MTT | 30 µM, 72 h | inhibition | 94.8% |
| CC(=O)c1nn(-c2ccccc2Cl)/c(=N/N=C(\C)c2ccc(NC(=O)c3ccccc3)cc2)s1 | MCF7 | MTT | 0.312 µM | viability | 7.5% |
| CCNCCCn1c2c(c3cc(OC)c(OC)cc3c1=O)C(=O)c1cc3c(nc1-2)OCO3 | AMO1 | MTS | 72 h | IC50 | 0.184 µM |
| O=C(Nc1ccccc1)Nc1ccc(Oc2nnc(-c3ccc(Cl)cc3)c3ccccc23)cc1 | MCF7 | MTT | 1.25 µM, 24 h | viability | 3.85% |
| CC1(C)CCC2(CC1)N[C@@H](C(=O)N[C@@H]1CC[C@@H](C(N)=O)OC1)[C@H](c1ccnc(Cl)c1F)[C@]21C(=O)Nc2cc(Cl)ccc21 | SJSA-1 | resazurin | 72 h | GI50 | 0.075 µM |
| C=CC(=O)NC1CCN(c2ncc3ncnc(Nc4ccc(Oc5ccc6c(c5)ncn6C)c(C)c4)c3n2)CC1 | NCI-H441 |  |  | EC50 | 0.693 µM |
| CC(=NNC(N)=S)c1ccc(Nc2nnc(-c3ccc(Cl)cc3)c3ccccc23)cc1 | MCF7 | MTT | 1.25 µM | cell death | 94.5% |
| Cc1c(C(=O)O)ccc2c3n(nc12)[C@@H]1[C@H](C3)N(CC2CC2)[C@@]2(C(=O)Nc3cc(Cl)ccc32)[C@H]1c1cccc(Cl)c1F | A204 | resazurin |  | GI50 | 0.006 µM |
| C=CC(=O)N1CCN(c2nc(=O)n(-c3c(C)ccnc3C(C)C)c3nc(-c4c(O)cccc4F)c(F)cc23)[C@@H](C)C1 | NCI-H441 | ATP luminescence |  | IC50 | > 10 µM |
| O=C(NO)c1ccc(CNc2nc3cccc(-c4ccc5c(c4)OCO5)n3n2)cc1 | SW-620 | SRB |  | GI50 | 0.45 µM |
| CC(=O)Nc1ccc(/C(C)=N/N=c2\sc(C(C)=O)nn2-c2ccc(C)cc2)cc1 | MCF7 | MTT | 0.625 µM | viability | 86.4% |
| CC(=NNC(=O)c1ccc(N)cc1)c1ccc(Nc2nnc(-c3ccc(Cl)cc3)c3ccccc23)cc1 | MCF7 | MTT | 1.25 µM | cell death | 85.9% |
| Cc1noc2c1-c1ccccc1C(c1ccc(Cl)cc1)=N[C@H]2CC(N)=O | NOMO-1 | ATP luminescence | 72 h | IC50 | 0.387 µM |
| C[C@@H]1CC[C@@H]([C@](O)(CNCc2ccccc2)COCc2ccccc2)[C@H](OCc2ccccc2)C1 | MCF7 | MTT | 10 µM, 72 h | inhibition | 84.1% |
| CC(=O)c1nn(-c2ccc(C)cc2)/c(=N/N=C(\C)c2ccc(NC(=O)c3ccccc3)cc2)s1 | MCF7 | MTT | 78 nM | viability | 44.9% |
| C[C@@H]1CC[C@@H]([C@@](O)(CNCc2cccc3ccccc23)COCc2ccccc2)[C@H](OCc2ccccc2)C1 | MCF7 | MTT | 30 µM, 72 h | inhibition | 90.7% |
| CC(=NNC(=O)c1ccccc1Br)c1ccc(Nc2nnc(-c3ccc(Cl)cc3)c3ccccc23)cc1 | MCF7 | MTT | 1.25 µM, 24 h | viability | 31.3% |
| COc1ccc(CNC[C@@](C)(O)[C@@H]2CC[C@@H](C)C[C@H]2OCc2ccccc2)cc1 | MCF7 | MTT | 10 µM, 72 h | inhibition | 92.4% |
| CC(=NNC(=O)c1ccccc1Cl)c1ccc(Nc2nnc(-c3ccc(Cl)cc3)c3ccccc23)cc1 | MCF7 | MTT | 0.312 µM, 24 h | viability | 99.9% |
| COc1cc2c3c(n(CCCN4CCOCC4)c(=O)c2cc1OC)-c1nc2c(cc1C3=O)OCO2 | AMO1 | MTS | 72 h | IC50 | 1.22 µM |
| CC(=NNC(=O)c1ccncc1)c1ccc(Nc2nnc(-c3ccc(Cl)cc3)c3ccccc23)cc1 | MCF7 | MTT | 2.5 µM | cell death | 94.4% |
| COc1ccc(CNC[C@](O)(COCc2ccc(F)cc2)[C@@H]2CC[C@@H](C)C[C@H]2OCc2ccc(F)cc2)cc1 | MCF7 | MTT | 10 µM, 72 h | inhibition | 97.7% |
| O=C(Nc1ccc(Oc2nnc(-c3ccc(Cl)cc3)c3ccccc23)cc1)c1ccccc1 | MCF7 | MTT | 0.625 µM, 24 h | viability | 3.76% |
| CCOC(=O)c1nn(-c2cccc(Cl)c2)/c(=N/N=C(\C)c2ccc(NC(=O)c3ccc(Cl)cc3)cc2)s1 | MCF7 | MTT | 2.5 µM | viability | 3.54% |
